Reference: PubChem BioAssay AID602173 (The Scripps Research Institute Molecular Screening Center, 2012)
Calls of active or inactive are those of the source.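 The calls were made as follows: active = change in binding activity of 20% or more in either direction; inactive = change in binding activity under 20%.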

Tested on: HepG2 proliferation, sulforhodamine B absorbance, 7-10 days
Experiment: HepG2 cell proliferation modulation, late-stage follow-up, counter-screen for AHR activator project, absorbance (AID 602173)
Settings: at 10 µM
How it was run: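 Material: Human hepatoma HepG2 cells, estrogen receptor-negative | Amount: 2,000 cells per well | Doses: One dose, 10 µM compound | Times: 24 h pre-culture, 37 °C exposure | Measured by: SRB absorbance at 490 nm, 650 nm corrected | Read-out: Stained cell mass as percent of DMSO-treated wells, negative for inhibition | Control set: DMSO-treated wells as vehicle reference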

| SMILES | proliferation change, negative = inhibition |
| --- | --- |
| COc1ccccc1NC(=O)c1ccc(C(=O)Nc2ccccc2OC)nc1 | -49.8% |
| Cc1nc(N)nc(Nc2ccc(Cl)cc2)c1Br | -19.5% (inactive) |
| Cn1c(C(=O)N2CCC(C(N)=O)CC2)cc2cc(Cl)ccc21 | 3.8% (inactive) |
| Cc1csc(SCC(=O)Nc2ccc(Cl)cn2)n1 | 12.2% (inactive) |
| Cc1nnc(N2C(=O)c3cccc4c([N+](=O)[O-])ccc(c34)C2=O)s1 | -12.8% (inactive) |
| CCOc1ccc(-c2cc(C)n3nc(C(N)=O)cc3n2)cc1 | 11.8% (inactive) |
| COc1ccc(NC(=O)c2cccc3c(Br)cccc23)cc1 | -38.5% |
| Cc1c(-c2ccn[nH]2)cc(NC(=O)c2ccc(Cl)cc2)c(=O)n1N | -6% (inactive) |
| Cc1ccc(-c2cc(-c3cccs3)[nH]n2)c(O)c1 | -97.5% |
| CCOC(=O)Cc1cc(-c2ccc(O)cc2)nc2ccc3ccccc3c12 | -29% |
